Two compounds from ChEMBL document CHEMBL4334446, “Evaluating the effects of fluorine on biological properties and metabolic stability of some antitubulin 3-substituted 7-phenyl-pyrroloquinolinones” (Eur J Med Chem, 2019) can be followed below.

Calls of active or inactive are those of the source. No cut-off for these calls is given here.

The subject of series [1] is A-375. Briefly: Growth inhibition of human A375 cells incubated for 72 hrs by MTT assay. The class given is functional. Conditions: A-375, 72 h.
In series [2] the test system is HeLa. Briefly: Cell cycle arrest in human HeLa cells assessed as decrease in phosphorylated form of cdc2 kinase at 50 to 100 nM incubated for 48 hrs by western blot analysis. The class given is functional, cell-based. In a few lines: (§1)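 HeLa cells were exposed for set times, including 24 and 48 h, then washed in cold PBS and lysed on ice for 30 min. Lysates were cleared at 15000 × g at 4 °C. 10 µg protein was run by SDS-PAGE and transferred to PVDF. Blots were probed 2 h at room temperature with primary antibodies, then peroxidase secondary antibodies, and detected by ECL. Membranes were reprobed for actin as loading control.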

In series [3] the test system is A-375. Briefly: Induction of cell cycle arrest in human A375 cells assessed as reduction in cell population at S phase at 50 to 100 nM incubated for 24 hrs by PI staining based flow cytometric analysis. Format: functional. The essentials: (§2)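 A375 and A2058 melanoma cells were treated 24 h. Cells were fixed in ice-cold 70% ethanol, then given lysis buffer with RNase A and 0.1% Triton X-100 and stained with PI. Phase distribution came from flow cytometric DNA histograms. Mean ± SEM of two independent experiments.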

For series [4], the system named is B16-BL6. Put plainly: Growth inhibition of mouse B16-BL6 cells incubated for 72 hrs by MTT assay. Format: functional. As to conditions: B16-BL6, 72 h.
The subject of series [5] is HeLa. Briefly: Induction of apoptosis in human HeLa cells at 50 nM incubated for 24 to 48 hrs by annexin-V FITC and PI staining based flow cytometric analysis. Format: functional, cell-based. In a few lines: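 HeLa cells were treated 24 or 48 h, then harvested and double-stained with annexin-V-FITC and PI for flow cytometry. Populations were separated as live, early apoptotic, late apoptotic and necrotic. Mean ± SEM of three independent experiments.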

The subject of series [6] is HeLa. Briefly: Cell cycle arrest in human HeLa cells assessed as decrease in cdc25c protein expression level at 50 to 100 nM incubated for 24 hrs by western blot analysis. Format: functional, cell-based. The essentials:
as §1

The test system of series [7] is A-375. Briefly: Induction of cell cycle arrest in human A375 cells assessed as accumulation of cells at G2/M phase at 50 to 100 nM incubated for 24 hrs by PI staining based flow cytometric analysis. Format: functional. The essentials: as §2
In another series the test system is A2058. Put plainly: Induction of cell cycle arrest in human A2058 cells assessed as reduction in cell population at G1 phase at 50 to 100 nM incubated for 24 hrs by PI staining based flow cytometric analysis. The class given is functional. In a few lines:
as §2

Series [8] can be described thus: Toxicity in C57BL/6 mouse allografted with mouse B16-BL6 cells assessed as change in body weight at 3 to 7.5 mg/kg, ip administrated every other day. The class given is organism-based. Conditions: in vivo. The essentials: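 Male six-week-old C57BL/6 mice were given BL6-B16 murine melanoma cells subcutaneously in the dorsolateral flank in PBS. Once tumours reached about 100 mm³, mice were randomised and dosed intraperitoneally every other day with 3.0 or 7.5 mg/kg in DMSO, or vehicle alone. Body weight change was followed; 5 animals per group, mean ± SEM.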

The subject of series [9] is HeLa. Briefly: Induction of cell cycle arrest in human HeLa cells assessed as accumulation at M phase by measuring p-histone H3 level at 50 to 100 nM incubated for 24 hrs by PI staining based flow cytometric analysis. The class given is functional.
Series [10] relates to HeLa. Briefly: Increase in cyclin B1 protein expression level in human HeLa cells incubated for 24 to 48 hrs by western blot analysis. The class given is functional, cell-based. The essentials:
as §1

Series [11] concerns HeLa. Briefly: Cell cycle arrest in human HeLa cells assessed as proportion of mitotic cells at 50 nM incubated for 24 hrs by PI staining based flow cytometric assay (reference value: 1.5%). The class given is functional.
Series [12] can be described thus: Growth inhibition of human DND41 cells incubated for 72 hrs by MTT assay. Format: functional. Conditions: DND41, 72 h. The essentials: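 Leukemia lines were grown in RPMI-1640; the CEM^Vbl-100 medium also contained 100 ng/mL vinblastine. Cells were seeded at 8 × 10³ per well and left 18 h at 37 °C, 5% CO2. Medium was then replaced with fresh medium holding graded compound concentrations (DMSO stocks), in triplicate, for 72 h. Viability was read by MTT, and GI50 = concentration inhibiting proliferation 50%.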

Series [13] has as its system HeLa. Briefly: Induction of apoptosis in human HeLa cells assessed as decrease in Bcl2 protein expression at 10 to 100 nM incubated for 24 hrs by western blot analysis. The class given is functional, cell-based. The essentials:
as §1

For series [14], the system named is B16-BL6. Put plainly: Antitumour activity against mouse B16-BL6 cells allografted in C57BL/6 mouse assessed as reduction in tumor mass at 3 mg/kg, ip administrated every other day relative to control. Format: functional. The essentials:
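Male C57BL/6 mice (six weeks old) got 2.5×10^5 BL6-B16 murine melanoma cells s.c. in the dorsolateral flank, in PBS. Once tumors were measurable (about 100 mm³), mice were randomized and given drug i.p. every other day in 50 µL DMSO. Vehicle (DMSO) group served as control. Tumor volume = (D × d²)/2; tumor weight taken at end. 5 animals per group, mean ± SEM.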

Series [15] has as its system HeLa. Put plainly: Induction of apoptosis in human HeLa cells assessed as increase in H2AX expression at 50 to 100 nM incubated upto 48 hrs by western blot analysis. The class given is functional, cell-based. The essentials:
as §1

The nature of series [16]: Metabolic stability in human liver microsomes assessed as retention time of the parent compound at 10 uM incubated for 60 mins in presence of NADPH by HPLC analysis. Format: ADME, Microsome. Conditions: 1 h. In a few lines: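 Compound (10 µM) was incubated with pooled mixed-gender HLMs (0.5 mg protein/mL), 1 mM NADPH and 0.1 M KH2PO4 pH 7.4 for 60 min at 37 °C, aerobic. The reaction was started with microsomes and stopped with ice-cold acetonitrile; controls lacked NADPH. The supernatant went to C8 HPLC with fluorescence detection (ex 344, em 493 nm). Collected peaks were analyzed by ESI+ mass spectrometry.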

As for `CCn1ccc2c3c(=O)cc(-c4ccccc4F)[nH]c3ccc21`, the GI50 in the series with A-375 [1] was 15.5 nM; in the series with B16-BL6 [4], 10 nM; in series [12], 0.26 nM. Moreover, the inhibition entry in the series on HeLa [2] and with HeLa [6] was “Active” in each case. Further, the result in the series with A-375 [3], in the series on HeLa [5], with A-375 [7], in the series with A2058, in the series with HeLa [9] and in the series on HeLa [13] was Active. In addition, in the series on HeLa [15], the result was Active. The values for the Activity result (in series [8]; with HeLa [10]; in the series on HeLa [11]) were “Non-Toxic”, “Dose-dependent effect” and 10%, respectively. Moreover, the inhibition in vivo at 3 mg/kg with B16-BL6 [14] came out at 28.6%.

As for `CCn1ccc2c3c(=O)cc(-c4ccccc4)[nH]c3ccc21`, the Retention_time in series [16] amounted to 12.9 min.
